Data on 18 compounds can be found in ChEMBL document CHEMBL1125395, “Development of high-affinity 5-HT3 receptor antagonists. 1. Initial structure-activity relationship of novel benzamides” (J Med Chem, 1992).

In assay [1] the target is T1, Serotonin 3 (5-HT3) receptor (Rattus norvegicus, UniProt P35563+Q9JJ16).
T1 sequence (P35563 whole entry): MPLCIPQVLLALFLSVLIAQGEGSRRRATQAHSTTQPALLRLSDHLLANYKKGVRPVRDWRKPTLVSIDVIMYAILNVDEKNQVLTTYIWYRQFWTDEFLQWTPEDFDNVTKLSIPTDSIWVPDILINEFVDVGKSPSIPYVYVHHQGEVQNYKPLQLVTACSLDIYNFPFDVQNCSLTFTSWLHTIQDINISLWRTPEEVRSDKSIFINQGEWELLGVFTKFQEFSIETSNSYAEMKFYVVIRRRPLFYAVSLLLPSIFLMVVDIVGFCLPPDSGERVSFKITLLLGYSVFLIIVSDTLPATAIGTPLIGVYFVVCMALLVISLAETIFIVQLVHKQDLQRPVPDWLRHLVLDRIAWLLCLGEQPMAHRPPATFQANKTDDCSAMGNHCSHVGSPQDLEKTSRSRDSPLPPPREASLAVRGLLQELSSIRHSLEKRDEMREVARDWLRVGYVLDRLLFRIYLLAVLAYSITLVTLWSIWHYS
T1 sequence (Q9JJ16 whole entry): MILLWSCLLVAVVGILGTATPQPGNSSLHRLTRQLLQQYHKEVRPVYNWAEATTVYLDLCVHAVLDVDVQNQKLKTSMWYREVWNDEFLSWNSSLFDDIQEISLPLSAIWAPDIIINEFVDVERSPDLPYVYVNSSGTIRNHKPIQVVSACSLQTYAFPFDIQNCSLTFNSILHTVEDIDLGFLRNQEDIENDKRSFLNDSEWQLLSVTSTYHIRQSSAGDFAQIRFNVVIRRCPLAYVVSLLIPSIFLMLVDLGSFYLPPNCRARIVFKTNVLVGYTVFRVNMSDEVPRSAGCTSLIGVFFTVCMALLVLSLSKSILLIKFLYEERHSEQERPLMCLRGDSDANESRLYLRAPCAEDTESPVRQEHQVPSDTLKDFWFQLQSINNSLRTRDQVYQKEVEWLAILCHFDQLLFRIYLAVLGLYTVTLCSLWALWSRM
The assay can be described thus: Displacement of the 5-hydroxytryptamine 3 receptor ligand [3H]GR-65630 from rat brain cortical membranes. The class given is cell membranes, Membrane. The procedure, abridged: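 Entorhinal cortex from frozen rat brains homogenized, spun 40000g 10 min in HEPES buffer (25 mM HEPES, CaCl2 5 mM, pH 7.4). Filtration, Tris pH 7.7 washes, scintillation counting. Four-six concentrations in triplicate; Ki via Cheng-Prusoff.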

Assay [2] relates to Mustela putorius furo. The assay can be described thus: Antiemetic activity (intravenous administration) against cisplatin-induced emesis in ferret, as the dose required to reduce emetic episodes to 50% of control value. The class given is functional. The procedure, abridged:
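Castrated male Fitch ferrets (1-2 kg, nonfasted), jugular catheter implanted ≥48 h prior. Compound in 0.9% saline iv (2 mL/kg) 30 min before and 45 min after cisplatin 3 mg/kg iv. Emetic episodes counted for 4 h post-cisplatin, % inhibition vs vehicle controls run in tandem; dose halving episodes from 4-10 animals/dose, ≥3 doses, 95% confidence limits.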

Assay [3] relates to Mustela putorius furo. The assay can be described thus: Antiemetic activity (intravenous administration) against cisplatin-induced emesis in ferret, as the dose required to increase latency to first emetic bout by 100%. Format: functional. The procedure, abridged: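 Nonfasted castrated male Fitch ferrets (1-2 kg) with jugular vein catheter implanted under pentobarbital ≥48 h earlier. Drug in 0.9% saline, 2 mL/kg iv, 30 min before and 45 min after cisplatin (3 mg/kg iv). Emetic latency recorded over 4 h; % increase vs tandem vehicle; dose raising mean latency 100%. 3-12 ferrets/dose, ≥3 doses, 95% confidence limits.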

Assay [4] concerns Mustela putorius furo. The assay can be described thus: Antiemetic activity (oral administration) against cisplatin-induced emesis in ferret, as the dose required to reduce emetic episodes to 50% of control value. The class given is functional. The procedure, abridged: (§1)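 Nonfasted castrated male Fitch ferrets (1-2 kg), each used once. Drug dissolved/suspended in 0.5% methylcellulose in gelatin capsule, given po 60 min before cisplatin 3 mg/kg iv (via jugular catheter). Vehicle controls in tandem. Observed 4 h; emetic episodes and latency to first bout recorded. ED50 from 3-12 animals per dose, at least 3 doses, with 95% confidence limits.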

The test system of assay [5] is Mustela putorius furo. The assay can be described thus: Antiemetic activity (oral administration) against cisplatin-induced emesis in ferret, as the dose required to increase latency to first emetic bout by 50%. The class given is functional. The procedure, abridged: as §1

What is called Ki is the dissociation constant of the complex between target and ligand, obtained from inhibition or displacement. Read a low Ki as tighter binding. In the case of `CC1(C)CCCc2cc(Cl)cc(C(=O)NC3CN4CCC3CC4)c2O1` (stereo unspecified), the affinity in assay [1], expressed as Ki, was 15.6 nM.

The compound `O=C(NC1CN2CCC1CC2)c1cccc2c1OCCCC2` (stereo unspecified) came in with a Ki in assay [1] of 13.8 nM. This Ki and that of the compound before are within 1.5-fold of each other.

With `O=C(NC1CN2CCC1CC2)c1cc(Cl)cc2c1OCCCCC2` (stereo unspecified), the Ki in assay [1] amounted to 4.7 nM.

Regarding `COc1ccc(Cl)cc1C(=O)NC1CN2CCC1CC2` (stereo unspecified), in assay [1], the affinity, expressed as Ki, was 46.8 nM.

A word on the ED50: it is the dose that gives a 50% effect, or the effect in half of the subjects. For the compound `O=C(NC1CN2CCC1CC2)c1cc(Cl)cc2c1OC1(CCCCC1)C2` (stereo unspecified), affinity in assay [1] was put at a Ki of 1.07 nM. This compound also came in with an ED50 in the assay with Mustela putorius furo [2] of 0.002 mg/kg. This compound also returned an ED100 with Mustela putorius furo [3] of 0.006 mg/kg.

In assay [1], `O=C(NC1CCN2CCCC1C2)c1cc(Cl)cc2c1OCCCC2` (stereo unspecified) gave a Ki of 63 nM.

For the compound `O=C(N[C@H]1CN2CCC1CC2)c1cc(Cl)cc2c1OC1(CCCCC1)C2`, in assay [1], the Ki was 0.89 nM. In the assay on Mustela putorius furo [2], this compound registered an ED50 of 0.099 mg/kg. Further, the ED100 in the assay with Mustela putorius furo [3] came out at 0.055 mg/kg.

Turning to `O=C(N[C@@H]1CN2CCC1CC2)c1cc(Cl)cc2c1OC1(CCCCC1)C2`, the ED50 worked out at 0.009 mg/kg with Mustela putorius furo [4], 0.004 mg/kg in the assay with Mustela putorius furo [5] and 0.009 mg/kg with Mustela putorius furo [2]. In assay [1], the Ki was 0.19 nM. The same compound yielded an ED100 in the assay on Mustela putorius furo [3] of 0.005 mg/kg.

With `Nc1c(Cl)cc2c(c1C(=O)NC1CN3CCC1CC3)OCCCC2` (stereo unspecified), in assay [1], the inhibition constant (Ki) was > 100 nM.

Take `COc1c(C(=O)NC2CN3CCC2CC3)cc(Cl)cc1C1CCCCC1` (stereo unspecified): in assay [1], the Ki was determined as 6.09 nM. This lies in the single-digit nanomolar range.

For `CCC(C)Oc1c(C(=O)NC2CN3CCC2CC3)cc(Cl)cc1C1CCCCC1` (stereo unspecified), in assay [1], the Ki is > 30 nM.

`O=C(NC1CN2CCC1CC2)c1cc(Cl)cc2c1OCCCC2` (stereo unspecified) displayed a Ki in assay [1] of 1.22 nM.

With `O=C(NC1CN2CCC1CC2)c1cc(Br)cc2c1OCCCC2` (stereo unspecified), in assay [1], affinity was put at a Ki of 2.16 nM.

In assay [1], `CN1CC2CCC1CC(OC(=O)c1c[nH]c3ccccc13)C2` (stereo unspecified) yielded a Ki of 1.66 nM.

For `CN1C2CCCC1CC(NC(=O)c1nn(C)c3ccccc13)C2` (stereo unspecified) [GRANISETRON], the ED50 with Mustela putorius furo [4] is 0.119 mg/kg; with Mustela putorius furo [5], 0.117 mg/kg; in the assay with Mustela putorius furo [2], 0.226 mg/kg. The compound further had an ED100 with Mustela putorius furo [3] of 0.082 mg/kg.

For `CCN(CC)CCNC(=O)c1cc(Cl)c(N)cc1OC` [METOCLOPRAMIDE], the ED50 with Mustela putorius furo [4] was 6.17 mg/kg; in the assay with Mustela putorius furo [5], > 5 mg/kg; with Mustela putorius furo [2], 1.45 mg/kg. For the same compound, the affinity in assay [1], expressed as Ki, was 995 nM. In the assay with Mustela putorius furo [3], the ED100 stood at 2.1 mg/kg.

For `Cc1nccn1CC1CCc2c(c3ccccc3n2C)C1=O` (stereo unspecified) [ONDANSETRON], the ED50 was 0.28 mg/kg in the assay on Mustela putorius furo [4], 0.031 mg/kg in the assay with Mustela putorius furo [5] and 0.008 mg/kg in the assay with Mustela putorius furo [2]. In the assay with Mustela putorius furo [3], this compound had an ED100 of 0.015 mg/kg.

As to `COc1cc(N)c(Cl)cc1C(=O)NC1CN2CCC1CC2` (stereo unspecified) [ZACOPRIDE], the affinity in assay [1], expressed as Ki, was 1.5 nM.
